Test results: ChEMBL document CHEMBL5696442, “Discovery of type II inhibitors of TGFβ-activated kinase 1 (TAK1) and mitogen-activated protein kinase kinase kinase kinase 2 (MAP4K2)” (J Med Chem, 2015)
The source made the active and inactive calls. No cut-off for these calls is given here.

Assays:
[1] = molecular target: Serine/threonine-protein kinase mTOR (Homo sapiens) (UniProt P42345); test: Inhibition of FRAP ATP labeling site in human Huh-7 cells at 1 uM by KiNativ Profiling analysis relative to control; assay type: cell-based
[2] = molecular target: T1, Kinase suppressor of Ras 2 (Homo sapiens) (UniProt Q6VAB6); test: Inhibition of KSR2 ACT labeling site in human A-375 cells at 0.05 uM by KiNativ Profiling analysis relative to control; assay type: cell-based
T1 sequence (whole entry): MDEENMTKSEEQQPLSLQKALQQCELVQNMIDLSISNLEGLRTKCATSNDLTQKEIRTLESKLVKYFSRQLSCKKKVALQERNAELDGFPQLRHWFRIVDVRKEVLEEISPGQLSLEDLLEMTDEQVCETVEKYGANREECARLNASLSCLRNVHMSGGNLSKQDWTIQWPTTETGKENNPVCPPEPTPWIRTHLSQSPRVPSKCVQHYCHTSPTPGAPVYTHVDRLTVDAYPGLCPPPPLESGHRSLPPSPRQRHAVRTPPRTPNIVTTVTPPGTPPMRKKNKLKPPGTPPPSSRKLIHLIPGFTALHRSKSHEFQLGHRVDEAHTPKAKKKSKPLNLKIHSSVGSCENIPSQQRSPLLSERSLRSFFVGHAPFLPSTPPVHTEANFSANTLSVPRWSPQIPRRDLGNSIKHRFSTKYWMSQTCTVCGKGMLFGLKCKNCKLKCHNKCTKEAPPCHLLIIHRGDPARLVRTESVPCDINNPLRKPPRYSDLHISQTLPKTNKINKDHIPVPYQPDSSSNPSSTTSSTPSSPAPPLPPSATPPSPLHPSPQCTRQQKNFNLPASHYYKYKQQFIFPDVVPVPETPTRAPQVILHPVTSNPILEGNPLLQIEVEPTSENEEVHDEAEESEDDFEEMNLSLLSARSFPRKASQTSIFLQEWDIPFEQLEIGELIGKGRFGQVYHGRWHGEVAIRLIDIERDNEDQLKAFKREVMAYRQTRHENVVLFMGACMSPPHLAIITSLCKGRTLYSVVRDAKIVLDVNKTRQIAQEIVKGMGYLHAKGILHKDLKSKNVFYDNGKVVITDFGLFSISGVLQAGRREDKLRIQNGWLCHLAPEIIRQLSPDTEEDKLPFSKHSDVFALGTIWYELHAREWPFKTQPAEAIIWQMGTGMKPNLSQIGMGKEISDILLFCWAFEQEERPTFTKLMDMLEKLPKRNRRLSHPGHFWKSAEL

[3] = molecular target: Serine/threonine-protein kinase 10 (Homo sapiens) (UniProt O94804); test: Inhibition of LOK Lys1 labeling site harbouring ETGALAAAKVIETK in human A-375 cells at 0.05 uM by KiNativ Profiling analysis relative to control; assay type: cell-based
[4] = molecular target: Serine/threonine-protein kinase SMG1 (Homo sapiens) (UniProt Q96Q15); test: Inhibition of SMG1 ATP labeling site harbouring SYPYLFKGLEDLHLDER in human A-375 cells at 0.5 uM by KiNativ Profiling analysis relative to control; assay type: cell-based
Summary of the method: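 Live A375 melanoma cells treated with compound at 5 or 0.5 μM, then lysed. Lysate kinases were labeled with a lysine-reactive ATP or ADP-biotin probe. Inhibition was read as protection of labeling sites from the probe.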

[5] = molecular target: Phosphatidylinositol 4-kinase beta (Homo sapiens) (UniProt Q9UBF8); test: Inhibition of PI4KB ATP labeling site harbouring VPHTQAVVLNSKDK in human A-375 cells at 5 uM by KiNativ Profiling analysis relative to control; assay type: cell-based
[6] = molecular target: T2, Serine/threonine-protein kinase 3 (Homo sapiens) (UniProt Q13188); test: Inhibition of MST2 Lys2 labeling site harbouring DIKAGNILLNTEGHAK in human A-375 cells at 5 uM by KiNativ Profiling analysis relative to control; assay type: cell-based
T2 sequence (whole entry): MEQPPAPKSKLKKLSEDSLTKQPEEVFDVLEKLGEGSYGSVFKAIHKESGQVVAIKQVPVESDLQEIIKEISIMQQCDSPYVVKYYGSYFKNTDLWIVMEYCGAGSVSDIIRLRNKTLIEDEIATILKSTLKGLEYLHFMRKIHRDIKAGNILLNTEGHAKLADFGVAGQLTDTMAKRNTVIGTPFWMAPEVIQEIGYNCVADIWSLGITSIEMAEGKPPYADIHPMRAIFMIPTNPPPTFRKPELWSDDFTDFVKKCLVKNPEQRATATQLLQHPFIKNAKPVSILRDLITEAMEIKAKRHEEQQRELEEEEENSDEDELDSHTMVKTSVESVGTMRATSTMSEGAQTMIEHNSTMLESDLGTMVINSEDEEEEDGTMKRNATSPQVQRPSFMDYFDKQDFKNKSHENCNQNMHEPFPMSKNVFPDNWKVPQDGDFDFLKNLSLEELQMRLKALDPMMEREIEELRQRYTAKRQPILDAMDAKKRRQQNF

[7] = molecular target: Serine/threonine-protein kinase tousled-like 2 (Homo sapiens) (UniProt Q86UE8); test: Inhibition of TLK2 Lys1 labeling site in human A-375 cells at 0.05 uM by KiNativ Profiling analysis relative to control; assay type: cell-based
[8] = molecular target: Mitogen-activated protein kinase kinase kinase 20 (Homo sapiens, UniProt Q9NYL2); test: Inhibition of ZAK Lys1 labeling site in human A-375 cells at 0.05 uM by KiNativ Profiling analysis relative to control; assay type: cell-based
[9] = molecular target: Serine/threonine-protein kinase MRCK beta (Homo sapiens) (UniProt Q9Y5S2); test: Inhibition of MRCKb in human A-375 cells at 0.5 uM by KiNativ Profiling analysis relative to control; assay type: cell-based
[10] = Inhibition of p70S6K Lys2 labeling site in human A-375 cells at 5 uM by KiNativ Profiling analysis relative to control; conditions: condition cancer
[11] = molecular target: Serine/threonine-protein kinase WNK4 (Homo sapiens) (UniProt Q96J92); test: Inhibition of Wnk4 ACT labeling site in human A-375 cells at 0.05 uM by KiNativ Profiling analysis relative to control; assay type: cell-based
[12] = molecular target: Calcium/calmodulin-dependent protein kinase type II subunit gamma (Homo sapiens) (UniProt Q13555); test: Inhibition of CaMK2g Lys1 labeling site harbouring KTSTQEYAAKIINTKK in human A-375 cells at 0.05 uM by KiNativ Profiling analysis relative to control; assay type: cell-based
[13] = molecular target: Interferon-induced, double-stranded RNA-activated protein kinase (Homo sapiens) (UniProt P19525); test: Inhibition of PKR Lys2 labeling site in human A-375 cells at 5 uM by KiNativ Profiling analysis relative to control; assay type: cell-based
[14] = molecular target: eIF-2-alpha kinase GCN2 (Homo sapiens) (UniProt Q9P2K8); test: Inhibition of GCN2 domain2 Lys1 labeling site in human A-375 cells at 0.5 uM by KiNativ Profiling analysis relative to control; assay type: cell-based
[15] = Inhibition of p70S6K ATP Loop labeling site harbouring GGYGKVFQVR in human A-375 cells at 5 uM by KiNativ Profiling analysis relative to control; conditions: condition cancer

Chain of Phosphatidylinositol 4-kinase beta (Homo sapiens) (Q9UBF8 2-816 limits assumed): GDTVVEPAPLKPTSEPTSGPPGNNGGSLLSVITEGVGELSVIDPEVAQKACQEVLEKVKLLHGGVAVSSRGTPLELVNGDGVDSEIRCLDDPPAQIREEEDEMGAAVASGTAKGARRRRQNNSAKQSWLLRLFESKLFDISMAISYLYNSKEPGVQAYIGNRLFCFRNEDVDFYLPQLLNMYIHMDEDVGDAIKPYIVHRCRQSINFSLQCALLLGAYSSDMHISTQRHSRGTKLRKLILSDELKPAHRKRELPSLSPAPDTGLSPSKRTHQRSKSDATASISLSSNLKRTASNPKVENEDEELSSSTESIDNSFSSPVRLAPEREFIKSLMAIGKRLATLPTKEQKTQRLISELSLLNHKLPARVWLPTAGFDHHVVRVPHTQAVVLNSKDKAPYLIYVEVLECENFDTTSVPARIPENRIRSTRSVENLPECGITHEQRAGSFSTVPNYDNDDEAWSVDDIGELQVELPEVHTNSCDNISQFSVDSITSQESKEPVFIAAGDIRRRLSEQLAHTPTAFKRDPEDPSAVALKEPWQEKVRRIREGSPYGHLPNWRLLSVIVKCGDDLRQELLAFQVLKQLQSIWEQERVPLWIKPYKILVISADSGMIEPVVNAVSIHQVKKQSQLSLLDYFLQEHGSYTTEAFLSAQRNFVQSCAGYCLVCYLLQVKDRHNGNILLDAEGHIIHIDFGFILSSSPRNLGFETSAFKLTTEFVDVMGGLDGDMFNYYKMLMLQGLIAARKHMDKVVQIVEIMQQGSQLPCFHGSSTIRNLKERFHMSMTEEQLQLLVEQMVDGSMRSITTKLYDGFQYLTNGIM
Chain of eIF-2-alpha kinase GCN2 (Homo sapiens) (Q9P2K8 whole entry, the tested form may be a part): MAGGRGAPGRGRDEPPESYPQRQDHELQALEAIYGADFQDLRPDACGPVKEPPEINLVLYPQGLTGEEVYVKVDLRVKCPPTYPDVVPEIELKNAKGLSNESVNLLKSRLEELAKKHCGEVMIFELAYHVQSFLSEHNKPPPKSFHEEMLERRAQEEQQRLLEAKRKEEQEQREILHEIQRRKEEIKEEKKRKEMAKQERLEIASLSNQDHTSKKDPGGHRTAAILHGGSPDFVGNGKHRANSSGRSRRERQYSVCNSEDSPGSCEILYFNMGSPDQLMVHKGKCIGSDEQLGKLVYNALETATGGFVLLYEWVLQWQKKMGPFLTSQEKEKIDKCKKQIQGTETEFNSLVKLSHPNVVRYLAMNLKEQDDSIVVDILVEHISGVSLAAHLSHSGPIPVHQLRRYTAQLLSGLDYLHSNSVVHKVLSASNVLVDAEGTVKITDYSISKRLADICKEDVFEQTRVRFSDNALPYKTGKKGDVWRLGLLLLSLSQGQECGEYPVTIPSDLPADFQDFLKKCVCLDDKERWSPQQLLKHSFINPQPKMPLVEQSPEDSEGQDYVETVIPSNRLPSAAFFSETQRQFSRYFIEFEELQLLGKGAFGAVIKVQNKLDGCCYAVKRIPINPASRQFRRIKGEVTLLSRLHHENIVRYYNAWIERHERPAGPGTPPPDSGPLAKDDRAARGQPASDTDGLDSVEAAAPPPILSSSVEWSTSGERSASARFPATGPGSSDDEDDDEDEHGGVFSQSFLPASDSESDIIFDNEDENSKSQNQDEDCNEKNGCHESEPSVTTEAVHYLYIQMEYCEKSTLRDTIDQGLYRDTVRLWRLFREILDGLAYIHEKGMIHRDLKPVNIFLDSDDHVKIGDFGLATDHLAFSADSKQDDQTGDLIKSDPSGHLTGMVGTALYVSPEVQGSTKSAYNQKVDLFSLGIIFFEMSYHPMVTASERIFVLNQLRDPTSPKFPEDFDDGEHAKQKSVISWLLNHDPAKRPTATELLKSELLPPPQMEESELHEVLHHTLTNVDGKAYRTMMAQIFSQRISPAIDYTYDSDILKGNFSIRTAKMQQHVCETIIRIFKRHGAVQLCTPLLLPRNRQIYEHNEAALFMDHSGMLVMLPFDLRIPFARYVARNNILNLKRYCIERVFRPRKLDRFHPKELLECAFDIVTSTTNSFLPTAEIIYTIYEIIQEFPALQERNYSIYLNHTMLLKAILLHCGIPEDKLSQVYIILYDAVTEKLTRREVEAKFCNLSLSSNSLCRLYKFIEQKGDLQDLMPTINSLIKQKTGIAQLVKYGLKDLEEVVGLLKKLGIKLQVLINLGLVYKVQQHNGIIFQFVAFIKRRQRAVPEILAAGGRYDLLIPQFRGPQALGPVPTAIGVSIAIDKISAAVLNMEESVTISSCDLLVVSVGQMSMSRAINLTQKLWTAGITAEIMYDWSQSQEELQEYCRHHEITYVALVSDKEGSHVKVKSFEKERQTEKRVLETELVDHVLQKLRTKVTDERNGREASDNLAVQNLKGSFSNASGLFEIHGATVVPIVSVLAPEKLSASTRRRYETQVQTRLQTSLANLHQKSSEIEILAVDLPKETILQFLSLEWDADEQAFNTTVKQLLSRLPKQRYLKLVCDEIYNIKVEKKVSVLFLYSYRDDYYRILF
Chain of Serine/threonine-protein kinase MRCK beta (Homo sapiens) (Q9Y5S2 whole entry): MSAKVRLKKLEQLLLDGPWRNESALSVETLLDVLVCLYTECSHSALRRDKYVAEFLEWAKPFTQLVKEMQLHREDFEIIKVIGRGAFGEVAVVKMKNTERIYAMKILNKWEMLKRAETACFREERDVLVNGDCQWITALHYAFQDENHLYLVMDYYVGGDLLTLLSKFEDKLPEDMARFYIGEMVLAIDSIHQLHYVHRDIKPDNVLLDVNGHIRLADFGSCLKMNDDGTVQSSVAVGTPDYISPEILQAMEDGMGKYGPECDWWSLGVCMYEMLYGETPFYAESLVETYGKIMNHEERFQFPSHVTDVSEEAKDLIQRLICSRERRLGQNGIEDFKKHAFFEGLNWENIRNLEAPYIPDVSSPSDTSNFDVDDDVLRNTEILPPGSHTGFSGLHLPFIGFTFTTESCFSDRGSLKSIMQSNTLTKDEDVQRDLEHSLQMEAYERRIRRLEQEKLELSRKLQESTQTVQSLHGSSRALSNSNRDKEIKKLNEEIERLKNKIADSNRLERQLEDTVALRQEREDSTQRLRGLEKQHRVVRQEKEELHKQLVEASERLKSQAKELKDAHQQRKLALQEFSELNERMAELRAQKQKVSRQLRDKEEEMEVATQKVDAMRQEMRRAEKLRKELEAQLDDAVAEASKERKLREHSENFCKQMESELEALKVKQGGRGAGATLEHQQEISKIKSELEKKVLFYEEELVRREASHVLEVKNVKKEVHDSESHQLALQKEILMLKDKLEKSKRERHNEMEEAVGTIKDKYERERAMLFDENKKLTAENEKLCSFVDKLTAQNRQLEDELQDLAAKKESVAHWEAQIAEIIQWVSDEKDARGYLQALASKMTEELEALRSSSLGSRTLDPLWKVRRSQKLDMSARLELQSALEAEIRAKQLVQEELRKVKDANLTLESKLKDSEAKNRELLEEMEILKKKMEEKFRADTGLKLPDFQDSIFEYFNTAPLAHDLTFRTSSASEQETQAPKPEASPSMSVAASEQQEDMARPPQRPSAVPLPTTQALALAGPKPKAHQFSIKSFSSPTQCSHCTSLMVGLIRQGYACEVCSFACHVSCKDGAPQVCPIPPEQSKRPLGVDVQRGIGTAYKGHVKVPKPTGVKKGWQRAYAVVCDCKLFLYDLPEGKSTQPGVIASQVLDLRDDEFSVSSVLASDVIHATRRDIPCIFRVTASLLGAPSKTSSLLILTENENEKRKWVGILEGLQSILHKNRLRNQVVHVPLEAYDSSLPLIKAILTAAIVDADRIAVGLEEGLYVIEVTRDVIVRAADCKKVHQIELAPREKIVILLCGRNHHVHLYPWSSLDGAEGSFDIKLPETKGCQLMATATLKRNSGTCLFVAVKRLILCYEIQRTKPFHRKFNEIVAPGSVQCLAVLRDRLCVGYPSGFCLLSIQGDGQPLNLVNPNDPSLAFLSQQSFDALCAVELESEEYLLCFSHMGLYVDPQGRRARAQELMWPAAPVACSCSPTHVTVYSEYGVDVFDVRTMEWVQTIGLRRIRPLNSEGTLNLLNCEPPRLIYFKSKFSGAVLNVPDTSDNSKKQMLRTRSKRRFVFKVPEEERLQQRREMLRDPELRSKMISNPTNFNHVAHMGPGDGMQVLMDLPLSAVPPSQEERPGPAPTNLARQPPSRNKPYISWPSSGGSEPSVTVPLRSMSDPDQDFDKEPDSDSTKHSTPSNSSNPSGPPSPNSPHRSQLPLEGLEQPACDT
Chain of Interferon-induced, double-stranded RNA-activated protein kinase (Homo sapiens) (P19525 whole entry, the tested form may be a part): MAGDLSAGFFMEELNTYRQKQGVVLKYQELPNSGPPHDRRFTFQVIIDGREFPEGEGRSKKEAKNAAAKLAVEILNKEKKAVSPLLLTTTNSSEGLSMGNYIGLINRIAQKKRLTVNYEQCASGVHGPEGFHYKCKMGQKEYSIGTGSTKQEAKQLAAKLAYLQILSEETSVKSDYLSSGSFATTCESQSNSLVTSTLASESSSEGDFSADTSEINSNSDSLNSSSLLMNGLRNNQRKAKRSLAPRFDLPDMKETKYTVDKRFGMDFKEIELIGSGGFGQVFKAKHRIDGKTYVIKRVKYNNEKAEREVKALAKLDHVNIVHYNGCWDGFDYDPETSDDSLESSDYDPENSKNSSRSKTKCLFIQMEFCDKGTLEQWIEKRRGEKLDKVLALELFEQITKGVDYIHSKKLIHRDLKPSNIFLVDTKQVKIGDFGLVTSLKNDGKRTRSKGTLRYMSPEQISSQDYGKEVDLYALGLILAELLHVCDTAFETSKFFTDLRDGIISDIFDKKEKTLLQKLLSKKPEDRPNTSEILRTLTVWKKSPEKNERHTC

Compound	inhibition [1]	inhibition [2]	inhibition [3]	inhibition [4]	inhibition [5]	inhibition [6]	inhibition [7]	inhibition [8]	inhibition [9]	inhibition at 5 µM [10]	inhibition [11]	inhibition [12]	inhibition [13]	inhibition [14]	inhibition at 5 µM [15]
CNc1cc(Oc2cc(C(=O)Nc3cc(N4CCN(C)CC4)cc(C(F)(F)F)c3)ccc2C)ncn1	26.5%	–	–	–	–	–	–	–	–	–	–	–	–	–	–
CCN1CCN(Cc2ccc(NC(=O)c3ccc(C)c(Oc4ccnc5[nH]ccc45)c3)cc2C(F)(F)F)CC1	inactive	37%	40.5%	3%	-5.8%	3.5%	13.4%	74.1%	-3%	-45.5%	10.3%	16.6%	2.1%	-10%	14.7%
CCN1CCN(Cc2ccc(NC(=O)c3ccc(C)c(/C=C/c4cnc5[nH]ccc5c4OC)c3)cc2C(F)(F)F)CC1	–	8.6%	39.6%	33.7%	-6.8%	14.1%	17.1%	80.5%	7.3%	-15.2%	10.1%	14.5%	-6.7%	40.4%	-8%
